# Test results: ChEMBL document CHEMBL1154588, “Evaluation of triazolamers as active site inhibitors of HIV-1 protease” (Bioorg Med Chem Lett, 2009)
# Target: Protease (Human immunodeficiency virus 1, UniProt Q9YQ12)
# Test: Inhibition of HIV1 protease by FRET-based assay
# Outline: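 HIV-1 protease activity was read out by a FRET-based protease assay, following a previously described method. Triazolamer solutions were made up in 10% DMSO in aqueous buffer for the assay.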
# Protease, sequence (Q9YQ12 whole entry): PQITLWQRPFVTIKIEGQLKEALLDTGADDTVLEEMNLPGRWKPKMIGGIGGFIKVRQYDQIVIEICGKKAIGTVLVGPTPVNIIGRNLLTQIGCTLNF
Compound,IC50 [µM],Ki [µM]
CC(C)[C@@H](c1cn([C@@H](Cc2ccccc2)c2cn([C@@H](Cc3ccccc3)c3cn([C@H](c4cn([C@H](C)c5ccccc5)nn4)C(C)C)nn3)nn2)nn1)n1cc(CCc2ccccc2)nn1,101,
C[C@H](c1ccccc1)n1cc([C@H](Cc2ccccc2)n2cc([C@H](Cc3ccccc3)n3cc([C@@H](N)Cc4ccccc4)nn3)nn2)nn1,78,
CC(C)[C@H](N)c1cn([C@@H](Cc2ccccc2)c2cn([C@@H](Cc3ccccc3)c3cn([C@H](C)c4ccccc4)nn3)nn2)nn1,129,
CNC(=O)[C@H](C(C)C)n1cc([C@H](Cc2ccccc2)n2cc([C@H](Cc3ccccc3)n3cc([C@@H](N)C(C)C)nn3)nn2)nn1,> 500,500
CC(C)[C@H](N)c1cn([C@@H](Cc2ccccc2)c2cn([C@@H](Cc3ccccc3)c3cn([C@H](c4cn([C@H](C)c5ccccc5)nn4)C(C)C)nn3)nn2)nn1,60,
CNC(=O)[C@H](C(C)C)n1cc([C@H](Cc2ccccc2)n2cc([C@H](Cc3ccccc3)n3cc([C@H](C)N)nn3)nn2)nn1,> 500,500

# Continued by falling IC50, values first:
IC50 [µM],Ki [µM],Compound
131,,CC(C)[C@H](N)c1cn([C@H](c2cn([C@@H](Cc3ccccc3)c3cn([C@H](c4cn([C@H](C)c5ccccc5)nn4)C(C)C)nn3)nn2)C(C)C)nn1
72,,CNC(=O)[C@H](Cc1ccccc1)n1cc([C@H](Cc2ccccc2)n2cc([C@H](Cc3ccccc3)n3cc([C@H](Cc4ccccc4)n4cc([C@@H](N)Cc5ccccc5)nn4)nn3)nn2)nn1
29,25,C[C@H](c1ccccc1)n1cc([C@H](Cc2ccccc2)n2cc([C@H](Cc3ccccc3)n3cc([C@H](Cc4ccccc4)n4cc([C@@H](N)Cc5ccccc5)nn4)nn3)nn2)nn1
25,25,NCCNC(=O)[C@H](Cc1ccccc1)n1cc([C@H](Cc2ccccc2)n2cc([C@H](Cc3ccccc3)n3cc([C@H](Cc4ccccc4)n4cc([C@@H](N)Cc5ccccc5)nn4)nn3)nn2)nn1
